SENP8 block-1 = SENP8 (human) protease inhibition | Q96LD8 | recombinant SENP8, Nedd8 substrate fluorescence | inhibition, % at 20 µM | hit rate 0.64% among 360,000 | AID 602440; in the data active = inhibition mostly above about 40%, no sharp cut-off; inactive = mostly below about 27%
SENP6 block = blocks the human protease SENP6 | Q9GZR1 | Recombinant SENP6 catalytic domain, aminoluciferin luminescence | inhibition, % at 10 µM | hit rate 1.8% among 330,000;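 active = inhibition above about 50% at the single tested dose, limit read from the data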;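 also: plate controls were DMSO wells with enzyme for no effect and DMSO wells lacking enzyme for full effect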
SENP8 block-2 = blocks the human protease SENP8; Q96LD8; purified SENP8, Z-RLRGG-aminoluciferin cleavage, luminescence; inhibition, % at 10 µM; hit rate 1.2% among 330,000; AID 2540; in the data active = inhibition above about 50%
SENP1 inh = SENP1 (human) catalytic domain inhibition. inhibition, % at 10 µM. hit rate 0.21% among 360,000. AID 624204. recombinant SENP1 catalytic domain, CyPet-SUMO1-YPet FRET cleavage. Q9P0U3;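 active = inhibition at least 30% at 10 µM, raw YFP signal under a set limit, fluorescence ratio 0.5 to 1.5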;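 also: 0% = enzyme with DMSO and 100% = no enzyme wells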
Target sequence (Q9P0U3 419-644 limits assumed): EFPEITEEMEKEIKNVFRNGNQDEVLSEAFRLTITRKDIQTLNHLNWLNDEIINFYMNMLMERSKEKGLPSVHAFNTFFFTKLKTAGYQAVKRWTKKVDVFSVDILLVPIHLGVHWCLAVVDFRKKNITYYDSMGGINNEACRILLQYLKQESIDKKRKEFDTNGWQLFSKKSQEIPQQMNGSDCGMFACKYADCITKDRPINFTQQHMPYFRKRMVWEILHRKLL
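system = hSENP1 catalytic domain, recombinant | reagent = SFCypet-SUMO1-SFYpet substrate at 25 nM | doses = one dose per compound, 10 µM, 0.5% DMSO | incubation = enzyme reaction for 50 min at room temperature, dark | measured by = FRET, CFP and YFP emission | controls = no-enzyme low, enzyme-DMSO high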
UCH37 inh = human UCH37 deubiquitinating enzyme inhibition; inhibition, % (concentration not given with the values); hit rate 0.33% among 330,000; AID 588478; purified proteasome/UCH37, Ub-AMC cleavage fluorescence;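 active = mean inhibition over replicate wells above about 20%, limit read from the data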;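 also: 0% = compound-free wells with enzyme and 100% = wells lacking proteasome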
Target sequence (Q9Y5K5 whole entry, looked up): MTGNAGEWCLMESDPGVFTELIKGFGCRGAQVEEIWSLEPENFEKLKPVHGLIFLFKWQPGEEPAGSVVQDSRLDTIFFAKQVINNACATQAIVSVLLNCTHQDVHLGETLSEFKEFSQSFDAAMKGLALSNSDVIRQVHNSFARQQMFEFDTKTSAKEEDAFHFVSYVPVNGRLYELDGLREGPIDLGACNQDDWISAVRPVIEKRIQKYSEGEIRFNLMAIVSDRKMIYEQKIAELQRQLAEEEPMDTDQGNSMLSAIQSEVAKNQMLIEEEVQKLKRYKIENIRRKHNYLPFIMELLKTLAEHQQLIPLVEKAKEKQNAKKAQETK
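Test system – human UCH37 enzyme supplied as purified proteasome complex · Incubation – 30 min preincubation with enzyme, 25 min cleavage at room temperature · Detection – AMC fluorescence from Ub-AMC cleavage, excitation 355 nm, emission 460 nm · Benchmarks – no-proteasome wells (full inhibition) and compound-free wells (no inhibition)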
SENP7 block = SENP7 protease inhibition | Q9BQF6 | recombinant SENP7, Z-RLRGG-aminoluciferin luminescence, 40 min | inhibition, % at 5 µM | hit rate 1.5% among 330,000;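 active = inhibition above about 50% at the single test dose, limit read from the data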;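 also: plate controls were DMSO with enzyme for no effect and no enzyme buffer wells for full effect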
SENP8 inh conf = confirmation of human SENP8 protease inhibitors. shares compounds with SENP8 block-1. purified SENP8, Nedd8-AMC/pro-Nedd8 cleavage fluorescence, 30 min. inhibition, % at 25 µM. hit rate 15% among 1,400. AID 624319; in the data active = inhibition mostly above about 39%, no sharp cut-off; inactive = mostly below about 34%
Active calls of the source: *; / = no result given. Shown are actives, neighbours in structure and some others; about 2.6% of the full set was active somewhere.

SMILES	SENP8 block-1	SENP6 block	SENP8 block-2	SENP1 inh	UCH37 inh	SENP7 block	SENP8 inh conf
Fc1ccc(-n2nnc(-c3ccccc3Cl)n2)cc1	-1	1	-3	-3	2	2	/
Cc1ccc(S(=O)(=O)CC(=O)Nc2ncc([N+](=O)[O-])s2)cc1	8	7	0	-15	6	13	/
Cc1cc([N+](=O)[O-])nn1Cc1ccc(C(=O)NN=Cc2ccc(F)cc2)cc1	/	/	/	/	5	/	/
O=C(/C=C/c1ccc(Cl)cc1)N1CCN(c2ccc(Cl)cc2[N+](=O)[O-])CC1	43*	-25	-5	3	1	1	14
CC1(C)CC2(CCO1)C(Nc1ccccc1)=NC(=S)N2CC(N)=O (stereo not drawn)	45*	-7	1	2	3	-3	12
O=C(COC(=O)c1ccc([N+](=O)[O-])o1)NCc1ccc(F)cc1	43*	6	-3	-2	25*	4	78*
CO/N=C/C(=N\Nc1ccc(OC)cc1)C(=O)c1ccc(F)cc1	10	-6	0	0	/	6	/
O=C(Cc1ccc2c(c1)OCO2)NN=Cc1ccc([N+](=O)[O-])o1	39*	3	-14	-26	10	-1	21
CN(C(=S)Nc1cccnc1)c1ccc(O)cc1	40*	/	/	1	2	/	12
CCOC(=O)C1=C(O)C(=O)N(c2ccccc2)C1c1cccc([N+](=O)[O-])c1 (stereo not drawn)	40*	-22	7	-3	6	-1	27
CCc1ccc(NC(=O)c2cnn(-c3ccccc3)c2C2CCNCC2)cc1	13	-5	-4	1	4	2	/
CC(C)[C@@H](C(=O)N[C@@H](C(=O)O)c1ccccc1)N1C(=O)N2CCc3c([nH]c4ccccc34)[C@@]2(C)C1=O	44*	-15	-10	2	6	-4	18
CC(=O)NS(=O)(=O)c1ccc(Nc2ccc([N+](=O)[O-])c3nonc23)cc1	24*	6	0	12	25*	4	26
CC1(C)CC(=O)CC(=NNC(=O)C2CC23CCC3)C1 (stereo not drawn)	/	/	/	/	0	/	/
COc1ccc(O)c(C(c2c(C)[nH][nH]c2=O)c2c(C)[nH][nH]c2=O)c1	76*	15	11	6	/	4	47*
CN(C(=S)Nc1ccccc1)c1ccccc1	24	-10	-4	0	0	0	/
CCOC(=O)N1CCN(C(=O)CCN2C(=O)/C(=C\c3ccccc3OC)SC2=S)CC1	22	-12	-11	-9	6	7	/
CN(C)c1cccc2c1c(NC(=O)c1ccc(Cl)cc1)nn2C	60*	-14	-2	0	7	2	21
COc1ccc(C=NNC(=O)CCn2cnc(-c3ccccc3)c2-c2ccccc2)cc1OC	/	/	/	/	3	/	/
CC(C)N1C(=O)CCC1C(=O)N1CCCc2ccccc21 (stereo not drawn)	41*	1	-1	0	8	-3	67*
CCCC(=O)Nc1nc2ccc(OCC)cc2s1	-2	-11	-6	-2	1	-15	/
O=C(CSc1nc2cc(Cl)ccc2s1)NCc1ccc2c(c1)OCO2	44*	-2	2	-1	3	13	32
O=[N+]([O-])c1cc(Cl)ccc1NCCNc1ncc(C(F)(F)F)cc1Cl	43*	-17	0	8	1	3	13
Cc1ccccc1C(=O)N1CCN(c2ccc(NC(=O)c3ccc([N+](=O)[O-])o3)cc2)CC1	39*	-7	6	1	3	9	7
CC(C)(C)Cc1nc(-c2ccccn2)no1	16	-14	-12	1	6	-13	/
SMILES	SENP8 block-1	SENP6 block	SENP8 block-2	SENP1 inh	UCH37 inh	SENP7 block	SENP8 inh conf
CC(c1c(O)c2ccccc2[nH]c1=O)C1(C)CCC(O)C(C)(C)O1 (stereo not drawn)	44*	-16	-13	4	1	1	19
COc1ccc(C=Nn2c(C)nc3c([nH]c4ccccc43)c2=O)cc1CN1CCCC(C)(C)C1	/	/	/	/	1	/	/
Cc1cccc(NS(=O)(=O)c2cc(C(=O)OCC(=O)Nc3cc(C)on3)ccc2C)c1	41*	8	7	0	6	7	19
Cc1cc(C)nc(NC(=O)c2cccs2)n1	27	-29	-8	1	4	-14	/
C=C(C)C1CC=C(C)C(=NNC(=O)c2ccc(NC(=O)CCC)cc2)C1 (stereo not drawn)	/	/	/	/	1	/	/
Cc1ccc(CSc2ncnc3c2cnn3Cc2ccccc2)cc1	15	2	0	2	1	-5	/
COc1ccccc1NC(=O)c1cc2ccccc2oc1=NO	/	/	/	/	5	/	/
CN(C)c1cc[n+](/C(C(=S)Nc2ccc(SC(F)F)cc2)=C(/[O-])c2ccccc2)cc1	44*	-11	1	1	4	11	23
Cc1ccccc1C1=C/C(=C(\SS/C(C(=O)c2ccc(OCC(=O)O)c(Cl)c2Cl)=C2\C=C(c3ccccc3C)SS2)C(=O)c2ccc(OCC(=O)O)c(Cl)c2Cl)SS1	41*	/	/	6	/	/	56*
Cc1nnc(N/N=C/c2cccc(C(F)(F)F)c2)n1N	49*	3	2	2	/	4	22
C/C(=C\C(=O)c1ccccc1)Nc1ccc2c(c1)OCO2	67*	-11	-18	-4	0	1	21
COc1ccc(N/C=C/C(=O)c2ccc(C)cc2)c([N+](=O)[O-])c1	44*	12	12	13	/	31	12
CN1CCc2nc(SCC(=O)Nc3ccc(OC(F)(F)F)cc3)c(C#N)c(-c3cccs3)c2C1	45*	28	5	26	7	1	23
COc1ccc(/C=N/N=C2/CC(C)(C)Cc3n[nH]c(=O)cc32)cc1	44*	0	0	7	/	3	12
CNC(=S)NN=C(C)c1ccccc1	/	/	/	/	6	/	/
O=[N+]([O-])c1ccccc1NCCNc1ncc(C(F)(F)F)cc1Cl	30	-15	-15	3	4	-1	/
O=[N+]([O-])c1ccc(NN=Cc2ccccc2O)cc1	/	/	/	/	-1	/	/
COc1cc(CNn2nnnc2N)ccc1OCc1c(Cl)cccc1Cl	44*	1	6	1	2	3	20
COC(=O)c1c(SCC(=O)Nc2ccc(C)c(C)c2)nc(=O)[nH]c1C	44*	-1	1	-5	3	-4	4
Cc1ccc(S(=O)(=O)N2C[C@H]3[C@H]4C(=O)N(c5ccccc5)C(=O)[C@H]4CC(=O)[C@H]3[C@@H]2c2ccccc2F)cc1	50*	/	/	-10	/	/	23
CCN(N=O)c1ccc(C=C2C=Cc3ccccc32)cc1	69*	/	/	15	/	/	7
COc1ccc(C=NNC(=O)C(N)=O)c(OC)c1OC	/	/	/	/	7	/	/
Cc1cc(C)n2[nH]c(=O)c(N=Nc3ccccc3)c2n1	29	-26	-10	2	4	-7	/
O=C(NCC(=O)N(CC1CCCO1)C(C(=O)NC1CCCC1)c1cccnc1)c1ccco1 (stereo not drawn)	42*	2	2	0	-4	-1	14

Screens as filed in PubChem.
